Assay outcomes from PubChem.
The list is not random: actives were taken first. Their share in the collection is about 6.4%.
PostGolgi ctrl = growth of the yeast control strain, post-Golgi counter-screen. AID 738. efflux-deficient yeast background strain, growth absorbance A615, 16 h. inhibition, % at 10 µM. hit rate 5% among 98,000
PLK1 inh = PLK1 (human) kinase inhibition; hit rate 0.53% among 97,000; recombinant PLK1 kinase, TR-FRET peptide phosphorylation; inhibition, % at 10 µM; P53350;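 active means inhibition of 50% or more in the single-concentration screen; inactive means inhibition below 50%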;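 further: 0% = DMSO max control and 100% = H-89 dihydrochloride min control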
EphB4 antag = blocks human EphB4 binding to ephrin-B2; EphB4 LBD / TNYL-RAW-Alexa532 peptide, fluorescence polarization; inhibition, % at 7 µM; hit rate 0.15% among 97,000; AID 720;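 active means inhibition above the screen-wide mean inhibition plus 3 SD, cut at about 15% in these data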;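 further: 0% = DMSO wells and 100% = excess unlabeled TNYL-RAW peptide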
Target sequence (P54760 whole entry, looked up, the tested form may be a part): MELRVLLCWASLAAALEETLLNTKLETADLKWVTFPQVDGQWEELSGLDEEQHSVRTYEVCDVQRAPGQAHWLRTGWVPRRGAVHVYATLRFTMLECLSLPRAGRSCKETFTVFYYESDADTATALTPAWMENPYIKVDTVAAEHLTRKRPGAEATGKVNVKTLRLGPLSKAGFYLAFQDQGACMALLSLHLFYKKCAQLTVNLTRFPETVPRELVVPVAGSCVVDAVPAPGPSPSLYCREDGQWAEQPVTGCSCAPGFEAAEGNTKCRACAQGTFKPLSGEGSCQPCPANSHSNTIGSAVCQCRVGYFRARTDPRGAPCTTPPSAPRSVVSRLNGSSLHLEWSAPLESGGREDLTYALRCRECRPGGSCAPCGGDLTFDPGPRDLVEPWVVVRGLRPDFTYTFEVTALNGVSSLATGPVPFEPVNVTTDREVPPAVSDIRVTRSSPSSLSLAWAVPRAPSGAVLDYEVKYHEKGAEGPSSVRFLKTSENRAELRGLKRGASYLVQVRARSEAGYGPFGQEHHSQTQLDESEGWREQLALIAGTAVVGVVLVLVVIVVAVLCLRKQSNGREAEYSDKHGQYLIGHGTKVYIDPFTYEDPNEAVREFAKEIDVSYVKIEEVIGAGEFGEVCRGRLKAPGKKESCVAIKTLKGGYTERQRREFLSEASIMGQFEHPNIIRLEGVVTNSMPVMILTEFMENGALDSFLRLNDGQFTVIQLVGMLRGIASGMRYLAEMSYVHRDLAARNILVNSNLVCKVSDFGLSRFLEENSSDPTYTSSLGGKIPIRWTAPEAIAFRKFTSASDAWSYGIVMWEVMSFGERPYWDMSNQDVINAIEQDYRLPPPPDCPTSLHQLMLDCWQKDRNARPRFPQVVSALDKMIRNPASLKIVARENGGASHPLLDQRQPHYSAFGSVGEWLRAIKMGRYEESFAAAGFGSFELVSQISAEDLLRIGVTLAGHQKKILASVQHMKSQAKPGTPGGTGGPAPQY
PLK1 PBD inh = Plk1 (human) PBD binding inhibition | P53350 | hit rate 0.13% among 97,000 | inhibition, %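 (tested at about 20 µM)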 | Plk1 PBD phosphopeptide binding, fluorescence polarization; in the data active means inhibition above about 34%, passing the limit was not always enough
HIV Rev-RRE inh = HIV Rev-RRE protein-RNA interaction inhibition; Rev peptide-RRE RNA binding, FRET; inhibition, % at 8 µM; hit rate 0.79% among 97,000; P05866;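 active means inhibition above the screen-wide mean plus 3 SD, cut at about 35% in these data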;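 further: 0% = median DMSO wells and 100% = median Neomycin B control wells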
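Test system – labelled RRE RNA duplex and labelled Rev peptide · Reagent – labelled Rev peptide · Doses – one concentration, 8 µM nominal · Incubation – 5 + 15 min at 25 °C · Signal – FRET fluorescence readout · Read-out basis – % inhibition of FRET ratio versus controls · Control set – DMSO wells as 0% and neomycin B wells as 100% inhibition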
PostGolgi yeast = growth inhibition of a yeast mutant, post-Golgi transport screen; post-Golgi transport phenotypic cell assay; inhibition, % at 10 µM; hit rate 0.9% among 98,000;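 further: yeast cells grown in 1536-well plates; yeast grown about 18 h at 30C before absorbance read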
Active calls of the source: *; x = no result shown; [ ] = another dose, or the depositor's remark. Unless noted, no stated cut-off is given here; in the data, active means inhibition above about 30%; inactive means the rest.

SMILES	PostGolgi ctrl	PLK1 inh	EphB4 antag	PLK1 PBD inh	HIV Rev-RRE inh	PostGolgi yeast
COC(=O)C(C)Sc1nnc2n(-c3cccc(C)c3)c(=O)c3c4c(sc3n12)CCCC4 (centres undefined)	4.8	x	x	x	x	-0.3
O=C(Nc1ccc(Cl)cc1)N1CCSCC1	43.8*	-14.0	8.0	18.4	4.0	-1.9
CCOC(=O)CN1C(=O)Nc2ccc(Br)cc2C1c1ccccc1 (centres undefined)	13.1	-8.8	6.3	-4.0	5.1	8.9
Clc1cc(Br)ccc1OCCOCCN1CCOCC1	13.6	-11.6	1.1	21.3	2.4	52.9*
O=C(CCc1ccccc1)NC(NC(=S)Nc1ccc(Cl)cc1)C(Cl)(Cl)Cl (centres undefined)	-7.8	-10.2	-2.8	19.7	-8.6	-2.5
O=c1oc(/C=C/c2ccco2)nc2sc3c(c12)CCC3	-1.0	2.9	-4.3	-0.8	3.3	-3.0
Cc1sc2nc(SCC(=O)C(C)(C)C)n(Cc3ccco3)c(=O)c2c1C	39.2*	-12.9	5.5	-5.4	5.6	2.5
Cc1cc(N2CCN(c3ccccc3)CC2)nc(-n2nc(C)cc2C)n1	9.3	-6.4	-5.0	-14.6	7.8	6.2
O=S(=O)(Cc1ccccc1)N1CCN(Cc2ccc3c(c2)OCO3)CC1	14.4	-6.2	3.3	18.0	5.5	1.6
CCCCn1c(N2CCC(Cc3ccccc3)CC2)nc2c1c(=O)[nH]c(=O)n2C	63.0*	-2.0	0.0	17.9	3.8	7.4
COc1cc([N+](=O)[O-])ccc1N/C=C/C(=O)c1cccs1	12.9	-10.1	1.6	-15.7	77.2*	-0.5
Cc1c(NC(=O)C(C)N2C(=O)c3ccccc3C2=O)c(=O)n(-c2ccccc2)n1C (centres undefined)	12.3	-4.6	-0.4	4.3	-1.4	0.2
CCOC(=O)c1ccc(NC(=O)CSc2nc3cccnc3n2C)cc1	x	-5.3	-2.7	0.9	2.2	x
CCc1cc2c(=O)c(Oc3ccccc3F)c(C)oc2c(CN(C)C)c1O	-1.8	-13.5	-0.8	7.7	5.5	50.7*
Cc1nn(-c2ccccc2)c2c1C(c1ccncc1)C(C#N)=C(N)O2 (centres undefined)	31.8*	-16.8	-2.6	4.9	3.7	8.8
O=C(CN1CCCC1)Nc1ccc(-c2nc3cc(NC(=O)CN4CCCC4)ccc3o2)cc1	6.4	-9.1	-11.1	5.6	-1.0	-0.9
CCn1c(SCC(=O)Nc2ccc3c(c2)oc2ccccc23)nnc1-c1ccc(N)cc1	17.9	-3.8	-6.3	-11.7	-1.3	41.8*
CCC(CC)C(=O)OCC(=O)NC12CC3CC(CC(C3)C1)C2	3.6	1.6	-3.6	-5.5	6.3	11.2
O=C(CCCn1c(=S)[nH]c2ccc(Br)cc2c1=O)N1CCN(c2ccccn2)CC1	14.2	1.8	0.2	-1.7	-5.1	-1.9
O=c1[nH]c(Nc2ccc(F)cc2)cc2ccccc12	-5.4	-15.9	0.1	1.7	47.1*	7.7
O=C(CN(Cc1ccc2c(c1)OCO2)C(=O)c1cnsn1)NC1CCCC1	15.2	-10.7	-2.6	7.2	2.3	2.6
Clc1cccc(N2CCN(Cc3nc(-c4ccccc4)no3)CC2)c1	34.5*	-6.0	-5.2	19.4	10.8	-5.4
CCOc1ccc(N2CC(C(=O)Nc3cccc(C)c3C)CC2=O)cc1 (centres undefined)	3.6	-10.7	5.5	-0.3	8.7	-7.9
Cc1nc(N2CCC(C)CC2)c2nnn(Cc3ccccc3)c2n1	x	-11.1	-3.6	23.3	2.3	x
Cc1nc(N)sc1N=Nc1ccc(Br)cc1	21.9	8.4	-2.9	-1.8	4.5	-1.3
SMILES	PostGolgi ctrl	PLK1 inh	EphB4 antag	PLK1 PBD inh	HIV Rev-RRE inh	PostGolgi yeast
Cc1cc(N2CCN(c3ccccc3)CC2)nc(-c2ccccc2O)n1	77.2*	-10.4	1.5	-38.9	2.1	81.9*
N#C/C(=C/c1ccc(N2CCCCCC2)o1)c1ccc(Cl)cc1	8.1	-31.9	-2.2	-194.3	96.6*[fluorescence artefact?]	0.3
Cc1nc(SCc2cccc(Oc3ccccc3)c2)n[nH]1	35.5*	-7.1	10.7	14.2	0.8	-0.3
CCCCC1(C)OC(=O)C(=Cc2ccc(N(CC)CC)cc2)C(=O)O1 (centres undefined)	11.6	-12.4	-11.7	-18.4	86.8*[fluorescence artefact?]	1.9
COc1cc2c(cc1NC(=O)CSc1nnnn1-c1ccccc1)oc1ccccc12	-1.0	2.4	4.6	2.3	7.2	0.0
CCc1nnc(NC(=O)c2sc3nc4cc(C)ccc4cc3c2N)s1	-0.3	-21.8	-0.3	-127.2	87.9*[fluorescence artefact?]	-17.5
O/N=C/c1cc(Cl)ccc1OCc1cccc2ccccc12	60.5*	-9.8	-0.6	-2.5	25.1	24.4
COc1ccc(NC(=O)CSc2ccc3c4c(cccc24)C(=O)c2ccccc2-3)cc1	9.8	-16.2	7.8	-21.4	125.3*[fluorescence artefact?]	-18.8
CC1CCCCN1C(=O)Cn1cc(/C=C2/C(=O)Nc3ccccc32)c2ccccc21 (centres undefined)	76.6*	-4.7	-4.2	-0.6	-0.3	60.8*
COC(=O)c1cn(CC(=O)N2CCCCC2C)c2ccccc12 (centres undefined)	1.0	-11.4	-1.9	-3.6	1.0	-0.5
Cc1sc(NC(=O)c2ccccc2)c(C(=O)NCCN(C)C)c1C	-4.5	-7.1	-11.6	3.7	1.5	-4.3
CCOC(=O)N1CCC(N(C(=O)Nc2ccc(Cl)c(Cl)c2)C(C)CC)CC1 (centres undefined)	39.2*	-1.8	3.1	4.4	7.0	0.2
Nc1nc(Nc2ccccc2Br)nc(C(F)(F)F)n1	9.9	x	x	x	x	3.3
Brc1ccccc1Cn1c(-c2cscn2)nc2ccccc21	53.8*	-9.4	1.1	-7.9	5.5	5.7
COc1cc(OC)c(C#N)c(S(=O)Cc2ccccc2)c1 (centres undefined)	36.1*	-8.0	6.3	-23.8	8.2	13.4
O=[N+]([O-])/C=C/c1cn(Cc2ccc(F)cc2)c2ccccc12	79.5*	-1.3	15.6*	-24.5	15.7	35.6*
Cc1nc(SCC(=O)OCc2ccccc2)c2c(=O)n(C)c(=O)n(C)c2n1	22.5	-11.4	x	24.2	x	-1.1
CCOc1cc(C(=O)CCC(=O)OCC(=O)N2c3ccccc3NC(=O)C2(C)C)ccc1O	-5.0	-6.6	1.7	10.8	3.1	5.3
CCSc1nnc(NC(=O)CSc2nnc(-c3c[nH]c4ccccc34)n2CC)s1	1.7	-16.6	-6.9	20.1	4.5	2.4
C=C(C)c1cccc(C(C)(C)NC(=O)Nc2ncccn2)c1	56.9*	-8.6	-1.4	-11.0	5.9	3.4
Cc1cccc(N2CCN(C(=O)CCCSc3nc4ccccc4[nH]3)CC2)c1C	38.8*	-4.5	2.9	-32.9	3.0	10.2
COc1ccc(-c2nc(C#N)c(N3CCc4ccccc4C3)o2)cc1OC	32.9*	-6.8	-6.0	19.5	-5.1	4.6
O=C1CC(c2ccco2)Cc2nc(N3CCc4ccccc4C3)ncc21 (centres undefined)	42.3*	-20.4	3.7	33.2	4.5	-2.5
